According to ChEMBL document CHEMBL4382192, “Discovery of a potent dual ALK and EGFR T790M inhibitor” (Eur J Med Chem, 2017):

Columns and labels:
[1] = AUClast in mouse at 2 mg/kg, iv; assay type: ADME, organism-based; set-up: dose 2 mg/kg, route intravenous, time 0 - last; conditions: in vivo
[2] = Drug uptake in mouse plasma at 10 mg/kg, po after 8 hrs; assay type: ADME, organism-based
[3] = target: Tyrosine-protein kinase ABL1 (Homo sapiens) (UniProt P00519); experiment: Binding affinity to wild-type human phosphorylated ABL1 (S229 to K512 residues) expressed in mammalian expression system assessed as residual binding level at 1 uM by Kinomescan method relative to control
[4] = target: Calcium/calmodulin-dependent protein kinase type 1G (Homo sapiens) (UniProt Q96NX5); experiment: Binding affinity to wild-type human partial length CAMK1G (M1 to A342 residues) expressed in bacterial expression system assessed as residual binding level at 1 uM by Kinomescan method relative to control
Sequence of Calcium/calmodulin-dependent protein kinase type 1G (Homo sapiens) (Q96NX5 whole entry, the tested form may be a part): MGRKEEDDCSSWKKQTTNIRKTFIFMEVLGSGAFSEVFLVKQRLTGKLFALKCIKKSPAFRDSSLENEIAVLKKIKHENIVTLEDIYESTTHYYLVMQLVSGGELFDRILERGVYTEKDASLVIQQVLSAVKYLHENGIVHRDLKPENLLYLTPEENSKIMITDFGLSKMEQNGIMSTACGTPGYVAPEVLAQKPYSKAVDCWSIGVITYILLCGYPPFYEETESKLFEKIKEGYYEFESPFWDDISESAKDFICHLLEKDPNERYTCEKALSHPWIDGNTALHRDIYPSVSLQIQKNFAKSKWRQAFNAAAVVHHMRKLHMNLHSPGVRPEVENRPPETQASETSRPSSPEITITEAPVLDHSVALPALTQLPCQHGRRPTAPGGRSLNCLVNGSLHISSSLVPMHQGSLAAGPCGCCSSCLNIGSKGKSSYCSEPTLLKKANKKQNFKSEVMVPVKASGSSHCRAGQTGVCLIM

[5] = target: Cyclin-dependent kinase 13 (Homo sapiens) (UniProt Q14004); experiment: Binding affinity to wild-type human partial length CDC2L5 (H675 to S1054 residues) expressed in mammalian expression system assessed as residual binding level at 1 uM by Kinomescan method relative to control
[6] = target: Dual specificity protein kinase CLK2 (Homo sapiens) (UniProt P49760); experiment: Binding affinity to wild-type human partial length CLK2 (D144 to R498 residues) expressed in bacterial expression system assessed as residual binding level at 1 uM by Kinomescan method relative to control
[7] = test system: Epidermal growth factor receptor (Homo sapiens), P00533 [G719S]; experiment: Binding affinity to human partial length EGFR G719S mutant (R669 to V1011 residues) expressed in bacterial expression system assessed as residual binding level at 1 uM by Kinomescan method relative to control
In short: (§1)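 Kinome-wide selectivity panel run by the KINOMEscan method, with the test compound at a single concentration of 1 μM. Wild-type and mutant kinases were profiled in the same screen.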

[8] = test system: Epidermal growth factor receptor (Homo sapiens), P00533 [L861Q]; experiment: Binding affinity to human partial length EGFR L861Q mutant (R669 to V1011 residues) expressed in bacterial expression system assessed as residual binding level at 1 uM by Kinomescan method relative to control; in short: as §1
[9] = target: Ephrin type-A receptor 4 (Homo sapiens) (UniProt P54764); experiment: Binding affinity to wild-type human partial length EPHA4 (T601 to R897 residues) expressed in bacterial expression system assessed as residual binding level at 1 uM by Kinomescan method relative to control
[10] = target: Ephrin type-A receptor 8 (Homo sapiens) (UniProt P29322); experiment: Binding affinity to wild-type human partial length EPHA8 (Q608 to C920 residues) expressed in bacterial expression system assessed as residual binding level at 1 uM by Kinomescan method relative to control
[11] = target: Tyrosine-protein kinase Fer (Homo sapiens) (UniProt P16591); experiment: Binding affinity to wild-type human partial length FER (S542 to T822 residues) expressed in bacterial expression system assessed as residual binding level at 1 uM by Kinomescan method relative to control
[12] = target: Fibroblast growth factor receptor 2 (Homo sapiens) (UniProt P21802); experiment: Binding affinity to wild-type human partial length FGFR2 (D457 to E769 residues) expressed in bacterial expression system assessed as residual binding level at 1 uM by Kinomescan method relative to control
Sequence of Fibroblast growth factor receptor 2 (Homo sapiens) (P21802 22-821 limits assumed): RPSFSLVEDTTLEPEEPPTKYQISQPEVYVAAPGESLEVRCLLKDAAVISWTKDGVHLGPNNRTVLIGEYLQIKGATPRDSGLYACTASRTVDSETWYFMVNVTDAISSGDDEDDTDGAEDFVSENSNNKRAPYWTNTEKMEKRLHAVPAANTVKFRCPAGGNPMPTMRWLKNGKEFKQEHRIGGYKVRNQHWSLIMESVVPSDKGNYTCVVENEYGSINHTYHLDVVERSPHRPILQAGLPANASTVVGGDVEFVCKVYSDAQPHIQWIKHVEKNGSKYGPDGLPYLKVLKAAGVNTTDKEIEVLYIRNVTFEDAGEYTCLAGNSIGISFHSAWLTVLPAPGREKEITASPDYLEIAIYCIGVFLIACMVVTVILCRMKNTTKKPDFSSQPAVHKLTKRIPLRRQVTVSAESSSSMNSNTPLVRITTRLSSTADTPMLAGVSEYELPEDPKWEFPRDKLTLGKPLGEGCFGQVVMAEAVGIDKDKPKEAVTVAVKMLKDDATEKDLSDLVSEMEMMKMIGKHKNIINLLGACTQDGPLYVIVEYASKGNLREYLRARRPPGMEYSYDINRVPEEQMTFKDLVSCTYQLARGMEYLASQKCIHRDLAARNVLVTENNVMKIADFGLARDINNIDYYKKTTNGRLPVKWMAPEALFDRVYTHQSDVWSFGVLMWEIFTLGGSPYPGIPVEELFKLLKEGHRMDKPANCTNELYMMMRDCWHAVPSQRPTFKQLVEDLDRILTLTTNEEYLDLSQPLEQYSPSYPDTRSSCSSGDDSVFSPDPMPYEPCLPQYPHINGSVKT

[13] = test system: Mast/stem cell growth factor receptor Kit (Homo sapiens), P10721 [V559D]; experiment: Binding affinity to human partial length KIT V559D mutant (Y545 to D952 residues) expressed in bacterial expression system assessed as residual binding level at 1 uM by Kinomescan method relative to control; in short: as §1
[14] = target: Dual specificity mitogen-activated protein kinase kinase 7 (Homo sapiens) (UniProt O14733); experiment: Binding affinity to wild-type human full length MKK7 (M1 to R419 residues) expressed in mammalian expression system assessed as residual binding level at 1 uM by Kinomescan method relative to control
In short: (§2)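 Single-point kinome-wide KINOMEscan binding panel, test compound at 1 μM, run by the provider's standard protocol.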

[15] = target: Serine/threonine-protein kinase Nek9 (Homo sapiens) (UniProt Q8TD19); experiment: Binding affinity to wild-type human partial length NEK9 (P32 to R328 residues) expressed in bacterial expression system assessed as residual binding level at 1 uM by Kinomescan method relative to control
[16] = target: Serine/threonine-protein kinase PAK 3 (Homo sapiens) (UniProt O75914); experiment: Binding affinity to wild-type human full length PAK3 (M1 to R544 residues) expressed in bacterial expression system assessed as residual binding level at 1 uM by Kinomescan method relative to control; in short: as §2
Sequence of Serine/threonine-protein kinase PAK 3 (Homo sapiens) (O75914 whole entry, looked up, the tested form may be a part): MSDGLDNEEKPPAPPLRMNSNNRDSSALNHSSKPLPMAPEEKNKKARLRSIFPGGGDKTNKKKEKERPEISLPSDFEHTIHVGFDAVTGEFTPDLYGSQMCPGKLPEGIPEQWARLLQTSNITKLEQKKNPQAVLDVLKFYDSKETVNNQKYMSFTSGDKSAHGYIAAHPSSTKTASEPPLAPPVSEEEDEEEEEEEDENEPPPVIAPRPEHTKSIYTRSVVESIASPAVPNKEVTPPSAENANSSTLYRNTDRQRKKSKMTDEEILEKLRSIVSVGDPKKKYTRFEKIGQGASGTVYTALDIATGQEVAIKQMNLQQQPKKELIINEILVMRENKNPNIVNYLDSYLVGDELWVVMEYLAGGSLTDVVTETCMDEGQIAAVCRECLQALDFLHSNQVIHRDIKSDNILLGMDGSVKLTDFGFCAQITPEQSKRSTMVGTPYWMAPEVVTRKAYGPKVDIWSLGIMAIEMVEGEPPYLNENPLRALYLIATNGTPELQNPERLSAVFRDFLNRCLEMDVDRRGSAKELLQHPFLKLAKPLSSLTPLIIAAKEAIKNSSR

[17] = target: Membrane-associated tyrosine- and threonine-specific cdc2-inhibitory kinase (Homo sapiens) (UniProt Q99640); experiment: Binding affinity to wild-type human partial length PKMYT1 (A88 to G366 residues) expressed in bacterial expression system assessed as residual binding level at 1 uM by Kinomescan method relative to control
Sequence of Membrane-associated tyrosine- and threonine-specific cdc2-inhibitory kinase (Homo sapiens) (Q99640 whole entry, the tested form may be a part): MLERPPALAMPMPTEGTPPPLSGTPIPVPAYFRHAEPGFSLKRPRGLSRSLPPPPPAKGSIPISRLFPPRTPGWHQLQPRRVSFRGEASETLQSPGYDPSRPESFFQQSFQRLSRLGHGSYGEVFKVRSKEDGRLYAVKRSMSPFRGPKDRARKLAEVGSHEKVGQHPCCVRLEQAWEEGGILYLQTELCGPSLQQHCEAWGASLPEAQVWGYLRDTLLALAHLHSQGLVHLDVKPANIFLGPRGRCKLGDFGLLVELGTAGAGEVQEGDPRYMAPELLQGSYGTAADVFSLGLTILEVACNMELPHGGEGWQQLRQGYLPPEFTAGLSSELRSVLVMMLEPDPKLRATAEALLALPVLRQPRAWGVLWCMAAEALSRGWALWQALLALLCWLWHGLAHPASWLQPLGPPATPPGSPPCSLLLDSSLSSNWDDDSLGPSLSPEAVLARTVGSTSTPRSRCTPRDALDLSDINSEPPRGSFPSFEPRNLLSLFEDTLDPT

[18] = target: Serine/threonine-protein kinase SIK3 (Homo sapiens) (UniProt Q9Y2K2); experiment: Binding affinity to wild-type human partial length QSK (A90 to L395 residues) expressed in mammalian expression system assessed as residual binding level at 1 uM by Kinomescan method relative to control
Sequence of Serine/threonine-protein kinase SIK3 (Homo sapiens) (Q9Y2K2 whole entry, looked up, the tested form may be a part): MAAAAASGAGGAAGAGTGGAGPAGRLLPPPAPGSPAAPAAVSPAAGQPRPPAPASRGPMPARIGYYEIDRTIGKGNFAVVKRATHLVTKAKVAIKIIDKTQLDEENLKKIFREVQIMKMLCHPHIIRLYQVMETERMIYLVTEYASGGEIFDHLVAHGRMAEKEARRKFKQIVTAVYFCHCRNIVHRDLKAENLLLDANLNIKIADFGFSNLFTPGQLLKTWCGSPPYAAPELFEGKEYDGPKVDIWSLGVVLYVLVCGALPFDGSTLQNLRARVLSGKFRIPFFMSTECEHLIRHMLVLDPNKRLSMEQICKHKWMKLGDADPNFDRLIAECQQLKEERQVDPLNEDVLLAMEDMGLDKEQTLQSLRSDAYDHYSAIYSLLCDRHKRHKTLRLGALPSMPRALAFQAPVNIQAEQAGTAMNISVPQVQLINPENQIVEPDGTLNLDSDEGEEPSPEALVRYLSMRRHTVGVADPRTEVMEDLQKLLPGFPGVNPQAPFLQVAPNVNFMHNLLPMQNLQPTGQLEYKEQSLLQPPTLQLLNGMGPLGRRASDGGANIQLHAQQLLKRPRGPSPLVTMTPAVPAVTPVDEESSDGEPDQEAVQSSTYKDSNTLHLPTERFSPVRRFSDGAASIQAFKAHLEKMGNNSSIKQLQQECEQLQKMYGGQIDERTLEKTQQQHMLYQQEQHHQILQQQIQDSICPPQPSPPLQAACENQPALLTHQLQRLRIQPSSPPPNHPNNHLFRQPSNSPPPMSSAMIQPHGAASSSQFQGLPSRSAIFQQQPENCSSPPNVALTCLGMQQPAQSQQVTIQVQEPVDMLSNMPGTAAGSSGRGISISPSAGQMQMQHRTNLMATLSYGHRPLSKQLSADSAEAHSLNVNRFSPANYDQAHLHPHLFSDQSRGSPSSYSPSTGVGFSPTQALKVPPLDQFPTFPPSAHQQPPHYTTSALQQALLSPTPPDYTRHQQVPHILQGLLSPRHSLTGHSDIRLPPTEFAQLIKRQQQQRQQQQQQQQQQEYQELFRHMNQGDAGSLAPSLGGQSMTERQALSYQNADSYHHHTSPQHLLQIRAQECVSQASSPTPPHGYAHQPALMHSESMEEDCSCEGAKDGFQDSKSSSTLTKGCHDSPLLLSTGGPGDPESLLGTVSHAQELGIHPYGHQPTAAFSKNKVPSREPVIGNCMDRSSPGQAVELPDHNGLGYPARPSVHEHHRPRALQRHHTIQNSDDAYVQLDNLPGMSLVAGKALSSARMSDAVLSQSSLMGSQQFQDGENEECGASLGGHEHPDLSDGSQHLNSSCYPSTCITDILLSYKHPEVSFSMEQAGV

[19] = target: RAF proto-oncogene serine/threonine-protein kinase (Homo sapiens) (UniProt P04049); experiment: Binding affinity to wild-type human partial length RAF1 (I330 to T640 residues) expressed in bacterial expression system assessed as residual binding level at 1 uM by Kinomescan method relative to control
Sequence of RAF proto-oncogene serine/threonine-protein kinase (Homo sapiens) (P04049 whole entry, the tested form may be a part): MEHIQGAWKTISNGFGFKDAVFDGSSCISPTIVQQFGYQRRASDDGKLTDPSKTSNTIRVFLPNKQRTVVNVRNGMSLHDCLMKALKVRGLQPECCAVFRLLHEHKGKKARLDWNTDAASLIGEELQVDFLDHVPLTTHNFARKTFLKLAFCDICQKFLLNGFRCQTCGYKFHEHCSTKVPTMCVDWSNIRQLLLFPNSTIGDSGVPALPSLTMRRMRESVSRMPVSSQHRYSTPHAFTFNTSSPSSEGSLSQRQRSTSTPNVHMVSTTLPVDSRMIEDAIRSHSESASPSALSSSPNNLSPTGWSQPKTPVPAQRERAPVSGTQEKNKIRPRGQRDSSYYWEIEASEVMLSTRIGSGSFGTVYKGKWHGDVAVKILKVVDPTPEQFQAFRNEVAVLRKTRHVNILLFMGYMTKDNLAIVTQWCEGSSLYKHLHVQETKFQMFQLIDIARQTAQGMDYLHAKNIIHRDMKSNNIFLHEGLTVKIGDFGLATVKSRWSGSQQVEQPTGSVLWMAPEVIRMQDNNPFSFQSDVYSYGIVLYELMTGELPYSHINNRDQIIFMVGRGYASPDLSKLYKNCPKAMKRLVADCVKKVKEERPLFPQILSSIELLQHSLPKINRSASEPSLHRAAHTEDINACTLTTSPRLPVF

[20] = target: Serine/threonine-protein kinase RIO3 (Homo sapiens) (UniProt O14730); experiment: Binding affinity to wild-type human full length RIOK3 (M1 to E519 residues) expressed in bacterial expression system assessed as residual binding level at 1 uM by Kinomescan method relative to control; in short: as §2
[21] = target: Receptor-interacting serine/threonine-protein kinase 4 (Homo sapiens) (UniProt P57078); experiment: Binding affinity to wild-type human partial length RIPK4 (M1 to V303 residues) expressed in mammalian expression system assessed as residual binding level at 1 uM by Kinomescan method relative to control
[22] = target: Ribosomal protein S6 kinase alpha-1 (Homo sapiens) (UniProt Q15418); experiment: Binding affinity to wild-type human partial length C-terminal RSK1 kinase domain 2 (P360 to L681 residues) expressed in bacterial expression system assessed as residual binding level at 1 uM by Kinomescan method relative to control
Sequence of Ribosomal protein S6 kinase alpha-1 (Homo sapiens) (Q15418 whole entry, the tested form may be a part): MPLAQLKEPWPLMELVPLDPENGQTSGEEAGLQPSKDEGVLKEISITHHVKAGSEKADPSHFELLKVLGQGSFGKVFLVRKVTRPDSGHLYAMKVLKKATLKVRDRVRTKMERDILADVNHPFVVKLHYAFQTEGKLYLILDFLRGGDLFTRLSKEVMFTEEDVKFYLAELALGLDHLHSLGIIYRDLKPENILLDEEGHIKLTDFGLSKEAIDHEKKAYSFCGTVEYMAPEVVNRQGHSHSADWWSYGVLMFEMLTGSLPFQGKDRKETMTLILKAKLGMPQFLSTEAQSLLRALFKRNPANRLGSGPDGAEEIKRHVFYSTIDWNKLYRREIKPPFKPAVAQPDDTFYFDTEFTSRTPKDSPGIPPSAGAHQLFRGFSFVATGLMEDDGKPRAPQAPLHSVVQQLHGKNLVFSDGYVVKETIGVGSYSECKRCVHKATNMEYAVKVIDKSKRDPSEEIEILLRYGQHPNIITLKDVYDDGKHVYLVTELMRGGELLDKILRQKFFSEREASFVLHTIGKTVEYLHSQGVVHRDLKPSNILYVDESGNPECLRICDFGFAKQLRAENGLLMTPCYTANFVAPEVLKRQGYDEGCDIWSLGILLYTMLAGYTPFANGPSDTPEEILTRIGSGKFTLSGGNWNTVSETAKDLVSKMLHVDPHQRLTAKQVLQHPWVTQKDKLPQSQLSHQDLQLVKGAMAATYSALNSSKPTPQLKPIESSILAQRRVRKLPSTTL

[23] = target: Serine/threonine-protein kinase 35 (Homo sapiens) (UniProt Q8TDR2); experiment: Binding affinity to wild-type human partial length STK35 (G182 to A534 residues) expressed in bacterial expression system assessed as residual binding level at 1 uM by Kinomescan method relative to control
[24] = target: Tyrosine-protein kinase Tec (Homo sapiens) (UniProt P42680); experiment: Binding affinity to wild-type human partial length TEC (L341 to D620 residues) expressed in bacterial expression system assessed as residual binding level at 1 uM by Kinomescan method relative to control
Activated CDC42 kinase 1 = Activated CDC42 kinase 1 (Homo sapiens, UniProt Q07912); experiment: Binding affinity to wild-type human partial length TNK2 (S159 to D474 residues) expressed in bacterial expression system assessed as residual binding level at 1 uM by Kinomescan method relative to control

C=CC(=O)Nc1cc(Nc2ncc(Cl)c(Nc3ccccc3S(=O)(=O)C(C)C)n2)c(OC)cc1N(C)CCN(C)C
AUC(0-t) [1]: 1290 ng·h/mL | concentration at 8 h [2]: 10 nM | Activity [3]: 7.5% | Activity [4]: 45% | Activity [5]: 91% | Activity [6]: 1.7% | Activity [7]: 0% | Activity [8]: 2% | Activity [9]: 80% | Activity [10]: 97% | Activity [11]: 0% | Activity [12]: 15% | Activity [13]: 31% | Activity [14]: 77% | Activity [15]: 70% | Activity [16]: 23% | Activity [17]: 80% | Activity [18]: 61% | Activity [19]: 88% | Activity [20]: 93% | Activity [21]: 72% | Activity [22]: 44% | Activity [23]: 71% | Activity [24]: 1% | Activity (Activated CDC42 kinase 1): 0.15%
